Compounds with a hit are over-represented: about 2.2% of the library has one in this group of screens.
SUMO1 PPI mod: alters human SUMO1 binding to SIM partners; P63165; SUMO1 binding to a labelled peptide, TR-FRET, 1 h; inhibition, % at 20 µM; hit rate 0.33% among 360,000; in the data active = inhibition above about 37%
DNMT1 block: DNMT1 (human) enzyme inhibition; DNMT1 molecular beacon, Hinp1I cleavage, fluorescence; inhibition (reported as % activation of signal), % at 10 µM; P26358; hit rate 0.83% among 360,000; in the data active = inhibition above about 50%
Scp-1 inhibitor: inhibitors of human Scp-1 phosphatase. Q9GZU7. Recombinant Scp1, phosphopeptide, malachite green phosphate absorbance. inhibition, % at 20 µM. hit rate 0.88% among 340,000. AID 493091;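 active = inhibition above about 50% at 20 µM, limit read from the data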;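 note: plate controls were DMSO wells with enzyme for no effect and wells lacking enzyme for full effect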
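assay system = SCP-1 phosphatase catalytic domain, residues 76-261 | buffer or medium = 50 mM Tris acetate pH 5.5, 0.005% Tween-20, 10 mM MgCl2 | incubation = enzyme reaction 45 min at room temperature, colour 5 min, stabilisation 30 min | signal = Phosphate-binding colour reagent, absorbance read at 630 nm | measure = % inhibition at 20 µM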
GRK2 aptamer HTS: human GRK2 inhibition via aptamer displacement; inhibition of aptamer binding, % at 10 µM; bead flow cytometry, FAM-aptamer displacement from GRK2; hit rate 0.59% among 330,000; P25098;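 active = inhibition of aptamer binding above 40%, roughly 3 SD of noise, on plates passing a quality check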;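 note: median bead fluorescence of bound FAM aptamer so fluorescent compounds give negative values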
Target sequence (P25098 whole entry, looked up): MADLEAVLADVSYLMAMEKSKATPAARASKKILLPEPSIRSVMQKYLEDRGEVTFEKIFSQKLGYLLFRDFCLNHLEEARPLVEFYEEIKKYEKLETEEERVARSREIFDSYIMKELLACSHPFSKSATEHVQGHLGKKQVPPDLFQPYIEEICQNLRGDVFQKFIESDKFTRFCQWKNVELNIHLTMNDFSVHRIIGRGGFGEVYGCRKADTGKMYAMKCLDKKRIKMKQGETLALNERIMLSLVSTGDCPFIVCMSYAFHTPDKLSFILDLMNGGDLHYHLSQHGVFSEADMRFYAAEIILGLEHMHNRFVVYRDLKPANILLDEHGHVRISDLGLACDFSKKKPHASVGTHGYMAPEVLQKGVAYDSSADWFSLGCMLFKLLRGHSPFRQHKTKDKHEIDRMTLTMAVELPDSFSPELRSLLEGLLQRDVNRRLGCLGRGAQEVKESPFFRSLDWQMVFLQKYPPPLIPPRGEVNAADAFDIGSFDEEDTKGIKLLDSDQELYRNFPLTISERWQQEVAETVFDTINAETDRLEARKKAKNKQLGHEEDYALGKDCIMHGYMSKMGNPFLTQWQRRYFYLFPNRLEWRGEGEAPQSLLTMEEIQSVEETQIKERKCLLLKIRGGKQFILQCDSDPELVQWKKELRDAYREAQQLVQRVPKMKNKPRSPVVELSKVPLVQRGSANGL
LMPTP block: blocks human LMPTP phosphatase; P24666; inhibition, % at 20 µM; recombinant LMPTP-A, OMFP fluorogenic substrate, fluorescence intensity; hit rate 0.22% among 360,000;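 active = compounds that cut the enzyme signal by at least half of the control window in the single-dose screen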;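 note: plate controls were DMSO wells with enzyme plus substrate for no effect and substrate without enzyme for full effect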
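Test system: LMPTP-A, protein tyrosine phosphatase of low molecular weight; Input: 0.625 nM enzyme; Incubation: 50 min dark incubation at room temperature; Signal: endpoint fluorescence intensity from OMFP dephosphorylation; Read-out basis: % inhibition versus control wells.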
STEP block: STEP (human) phosphatase inhibition | AID 588621 | hit rate 0.25% among 360,000 | recombinant STEP, OMFP fluorogenic substrate, fluorescence | inhibition, % at 20 µM | P54829;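 active = inhibition at 20 µM, scaled per plate between control wells, above about 37%, limit read from the data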;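 note: 0% = DMSO with enzyme and substrate and 100% = substrate only without enzyme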
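Also added – OMFP at 25 µM · Test system – STEP tyrosine phosphatase · Technique – FITC-channel fluorescence of OMFP product · Schedule – 20 min at room temperature, dark · Evaluation – control-normalized % inhibition with plate pattern correction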
Beacon interf DR: counter-screen for DNMT1 inhibitors: spectral interference, dose response; shares compounds with DNMT1 block; molecular beacon fluorescence; IC50, µM; 200 tested, under 10 active; call rule not given here
DNMT1 confirm: DNMT1 inhibition confirmation, single concentration. shares compounds with DNMT1 block. DNMT1 molecular beacon HinP1I cleavage, fluorescence. inhibition, % at 10 µM. hit rate 8% among 2,300. AID 602385;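 active = average inhibition of at least 30% in the single-concentration confirmation test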
DNMT1 interf: shows spectral interference in the DNMT1 beacon assay; DNMT1 molecular beacon spectral interference counterscreen, fluorescence 485/520; shares compounds with DNMT1 block; hit rate 1% among 2,300; AID 602387; activation (fluorescence interference), % at 10 µM;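 active = activation of at least 30% at 10 µM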;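 note: DNMT1 catalytic domain with a HinP1I cleavage step and a FAM/dabcyl DNA beacon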
* hit, by the source's call; nt = not tested or not shown.

SMILES	SUMO1 PPI mod	DNMT1 block	Scp-1 inhibitor	GRK2 aptamer HTS	LMPTP block	STEP block	DNMT1 confirm	DNMT1 interf	others
O=C(CNC(=O)c1ccco1)NCC(=O)OCc1ccc(Cl)cc1Cl	6	66*	-7	1	-1	0	1	5
CSc1ncccc1C(=O)N1CCC(C)(C(=O)O)C1 (stereo not drawn)	0	0	nt	nt	-1	-3	nt	nt
C=CCNC(=O)COC(=O)CCC(=O)c1cccs1	1	64*	-1	0	-1	-3	3	2
Cc1cc(Br)cc(/C=N/NC(=O)c2ccc3c(c2)OCO3)c1O	-2	48	2	0	5	2	nt	nt
C=CCC[C@@H](Cc1ccc(F)cc1)C(=O)OC[C@@H](Cc1c[nH]c2ccccc12)NC(=O)[C@H](CC=C)CC(=O)N[C@H](CO)Cc1ccccc1	5	71*	-8	0	1	3	0	-3
C=CCC[C@@H](Cc1ccc(F)cc1)C(=O)OC[C@@H](Cc1c[nH]c2ccccc12)NC(=O)[C@@H](CC=C)CC(=O)N[C@H](CO)Cc1ccccc1	8	74*	-11	0	60*	2	10	9
O=C(NC1CCCC1)C(C1CC1)n1c(-c2ccccn2)nc2ccccc21 (stereo not drawn)	-1	nt	nt	nt	0	nt	nt	nt
CN=C1N(C)C[C@@H]2[C@@H]3C(=O)N(C)C(=O)[C@@H]3[C@](Cc3ccccc3)(C(=O)OC)N12	21	1	-1	1	3	2	nt	nt
CC(/C=N\NC(=O)c1cc(C)oc1C)=C\c1ccccc1	-10	72*	-4	0	0	1	4	4
CC1=C(C(=O)N2CCCCCC2)CC(CC(=O)NCCCCc2ccccc2)C(=O)N1Cc1ccccc1 (stereo not drawn)	6	-2	nt	nt	-1	4	nt	nt
Cc1ccc(C(=O)Nc2cccc(C(F)(F)F)c2)cc1NC(=O)c1[nH]cnc1C(N)=O	9	56*	-3	1	-1	0	3	-1
C#CCn1c(=NC(=O)c2ccc(Br)s2)sc2cccc(OC)c21	-20	52*	-17	0	6	2	0	-6
O=c1ccn2c(n1)SC(c1ccccc1)C2 (stereo not drawn)	-2	12	nt	nt	-1	1	nt	nt
C=C(C)C1(O)OC(=O)C=C1OC (stereo not drawn)	-2	53*	4	2	0	-3	5	4
O=C(COc1ccc(Br)cc1)Nc1ccc(N2CCOCC2)cc1N1CCOCC1	25	55*	0	0	0	1	5	5
Cc1noc(C)c1S(=O)(=O)N(C)C[C@H]1OCc2cnnn2CCCC(=O)N([C@H](C)CO)C[C@H]1C	4	8	nt	nt	2	1	nt	nt
COCCNCCCCSc1ccc(Cl)cc1	-2	75*	1	0	-2	-1	0	0
O=c1cc(C(F)F)oc2c1ccc1ccccc12	-3	5	0	0	-1	-7	nt	nt
Cn1c2ccccc2c(=O)c2c(=O)n(Cc3ccccc3)c(-c3ccc(F)cc3)nc21	-8	63*	0	0	1	1	0	0
CCn1cc(C(=O)O)c(=O)c2cnc(N3CCN(C(=S)NC(=O)c4ccc(F)c(F)c4)CC3)nc21	19	1	19	0	43	4	nt	nt
Cc1ccc(CCNC(=O)c2cc(C)nn2-c2ccccc2)cc1	-1	61*	-7	2	0	-1	2	1
CCOc1ccc(CCNC(=O)CCS(=O)(=O)c2ccc(C)cc2)cc1OCC	2	-2	-4	1	0	0	nt	nt
O=C(Nc1cccc(Cl)c1)c1nc[nH]c1C(=O)NCCCCNC(=O)c1[nH]cnc1C(=O)Nc1cccc(Cl)c1	-6	53*	-8	0	-1	0	5	2
O=C(N/N=C/c1ccc(F)cc1)c1cc(-c2ccco2)nc2ccccc12	12	105*	81*	22	61*	16	48*	-1	Beacon interf DR=>99
CCCCn1c(N)c(N(CCC(C)C)C(=O)c2ccc(-c3ccc([N+](=O)[O-])cc3)o2)c(=O)[nH]c1=O	-9	84*	-7	1	-4	2	0	7
SMILES	SUMO1 PPI mod	DNMT1 block	Scp-1 inhibitor	GRK2 aptamer HTS	LMPTP block	STEP block	DNMT1 confirm	DNMT1 interf	others
CCOC(=O)C1CCCN(C(=O)c2cc(-c3ccco3)nc3ccccc23)C1 (stereo not drawn)	24	100*	85*	25	51*	20	65*	-1	Beacon interf DR=>99
CCOc1cc(/C=C2\CCCc3c2nc2ccccc2c3C(=O)O)ccc1OC	8	61*	-7	0	-6	-50	2	1
Cc1ccc(S(=O)(=O)N2CC3(O)CN(C(=O)OC(C)C)N(C(=O)OC(C)C)CC3(OC(=O)NC3CCCC3)C2)cc1 (stereo not drawn)	-1	-2	nt	nt	1	3	nt	nt
N#Cc1nnn(-c2ccc(Cl)cc2)c1N	-6	90*	-3	0	-1	0	0	1
C[C@H](O)[C@@H]1CN2CCc3c([nH]c4ccccc34)[C@@H]2C[C@@H]1N(C)C(=O)OCc1ccccc1	-16	-2	nt	nt	1	-8	nt	nt
CCOC(=O)/C(C#N)=C/c1ccc(OCC(=O)Nc2ccc(C)c(C)c2)c(OC)c1	2	54*	1	0	2	0	2	-2
CCc1nc2ccc(C(=O)NCCN3CCNC3=O)cn2c1N(CCC(C)C)CCN(C)C	-3	1	nt	nt	-2	0	nt	nt
CC(=O)Oc1ccccc1/C=C/c1ccc2ccccc2[n+]1C	-29	1	17	0	-1	-3	nt	nt
O=C(/C=C/c1ccco1)Nc1sc2c(c1C(=O)O)CCC2	-14	53*	29	1	-1	2	1	-1
COC(=O)[C@@]12C[C@@H](CC(=O)NCc3ccc(C)o3)C(=O)N(Cc3cccc4ccccc34)C1=CCC(C)(C)C2	1	nt	nt	nt	4	nt	nt	nt
CCOC(=O)C1=C(C)N(C[C@@H]2CC[C@@H](Cc3ccc(-c4ccccc4)cc3)O2)C(=O)NC1c1ccc(SCc2ccco2)c([N+](=O)[O-])c1 (stereo partly drawn)	6	94*	35	5	6	1	6	-4
COc1cc(Cl)c(NS(=O)(=O)c2cc3[nH]c(=O)c(=O)[nH]c3cc2C)c(OC)c1	4	-7	0	17	3	-2	nt	nt
Cc1ccc(S(=O)(=O)N2[C@@H](c3ccc(C(C)(C)C)cc3)C(C(=O)O)=CC[C@H]2c2ccc(C(C)C)cc2)cc1	31	58*	8	0	4	2	52*	-12	Beacon interf DR=>99
CCS(=O)(=O)C1=NN2C(=N)/C(=C\c3ccc(SCc4ccco4)o3)C(=O)N=C2S1	50*	99*	77*	nt	42	14	50*	1	Beacon interf DR=>99
CCCCC(=O)N(C)c1c(C)nc2ccc(C(=O)NCCN(C)C)cn12	-1	2	nt	nt	-8	4	nt	nt
COc1cc(NS(=O)(=O)c2ccc(NC(=S)NC(=O)/C=C/c3ccco3)cc2)ncn1	48*	98*	49	nt	5	5	82*	-3	Beacon interf DR=>99
CCN(CC)CCCn1c(=S)[nH]c2ncccc2c1=O	2	10	-6	0	-1	4	nt	nt

Bioassay records as filed in PubChem.
